# Cl transport mod = KCC2 (human) Cl- transport modulation. Q9H2X9. KCC2 cells, thallium flux FluoZin-2 fluorescence. B-score of Tl+ flux slope (higher = more flux/activation; lower = inhibition) at 10 µM. actives 2.2% (n = 190,000). AID 1456;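 active = thallium flux slope and its plate-corrected score both differing from the plate sample mean at a set confidence after two filtering rounds, in either direction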;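 note: slope of fluorescence scaled to starting intensity during 10 to 20 s after thallium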
# Calpain2 inh = blocks pig calpain II enzyme activity | AID 1236 | actives 0.37% (n = 220,000) | inhibition, % at 16 µM | purified calpain II, fluorogenic peptide substrate, 30 min;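 active = inhibition above about 50%, limit read from the data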
# Mdm2 ligase inh = blocks human Mdm2 ubiquitin ligase activity; cell-based MDM2 ubiquitination luciferase reporter, 2 h; 0 = plate control, 100 = twice control, blank-subtracted; actives 0.11% (n = 210,000); signal enhancement, % at 5 µM; Q00987;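 active = signal enhancement of 30% or more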;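 note: luminescence tracks abundance of the self-degrading MDM2-luciferase fusion protein; higher signal means inhibition of MDM2 E3 ligase activity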
#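 Test system: stable mammalian line carrying autodegrading MDM2–luciferase fusion reporter; quantity: 2000 cells in each well; times: 4 h cell settling then 2 h compound exposure, 37 °C; detection: luminescence with SteadyLite reagent, 15 min at room temperature; evaluation: percent signal gain over controls, blank-subtracted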
# ROMK primary = modulators of human ROMK potassium channel; P48048; Tet-inducible ROMK, thallium flux fluorescence; actives lie on both sides; B-score at 10 µM; actives 2% (n = 130,000); AID 1918;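 active = signal ratio slope over the read window, or its plate-corrected B-score, at least 3 SD from the plate mean, either direction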;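 note: B-score of the F/F0 ratio slope over 7 to 12 s after thallium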
# Arbovirus anti = blocks arbovirus infection; arbovirus infection cell-based antiviral screen; inhibition, % at 10 µM; actives 0.37% (n = 200,000); AID 1251; in the data active = inhibition above about 30%
# PKD1 kinase inh = blocks activity of human protein kinase D1 | Q15139 | PKD1 kinase fluorescence polarization assay | inhibition, % (concentration not given with the values) | actives 0.056% (n = 200,000); in the data active = inhibition above about 50%
# An asterisk follows results filed as active; i = inactive; . = no result shown. Shown are actives, neighbours in structure and some others; about 3.7% of the full set was active somewhere.
SMILES,Cl transport mod,Calpain2 inh,Mdm2 ligase inh,ROMK primary,Arbovirus anti,PKD1 kinase inh
Cc1[nH]c(=S)[nH]c(=O)c1CCOc1ccccc1,.,11.0,-14.4,0.557,-13.9,5.4
COc1ccccc1NCC(=O)NNCC(=O)Nc1ccc(F)c(Cl)c1,-0.0559,-19.0,-20.3,-0.452,2.5,-4.2
CCOc1cc(/C=N/n2c(C)nnc2C)ccc1O,-0.434,14.8,-3.1,0.301,.,.
CSC(=S)N/N=C/c1ccccc1,170*,-5.2,-12.4,6.17*,-7.0,-2.6
O=C(NCCCn1ccnc1)c1cc2c(ccc3ccccc32)o1,-0.48,-152.2,-11.7,-0.245,3.8,-4.4
NC(Cc1c[nH]c2ccccc12)C(=O)NCc1ccco1 (stereo unspecified),-0.547,-19.6,0.3,-0.619,2.0,-3.8
CCN(CC)C(=O)CSC1=N/C(=C/c2ccco2)C(=O)N1c1ccc(OC)c(Cl)c1,-1.97,-0.5,-4.3,-0.217,36.5*,-4.8
COc1ccc(S(=O)(=O)Nc2cc(Sc3ncn[nH]3)c(O)c3ccccc23)cc1,-1.61,19.6,6.7,-6.27*,-40.7,2.7
CCc1ccccc1N(C1=NCCCS1)S(=O)(=O)c1ccc(C(C)(C)C)cc1,-1.74,9.6,-12.5,0.281,2.8,-7.0
COc1ccc(-c2cc(-c3ccc(OC)c(OC)c3)n[nH]2)c(O)c1,0.0314,10.9,-7.5,0.0585,31.8*,-6.7
COc1cc(S(=O)(=O)Nc2ccc(C)cc2)ccc1N=Cc1c(C)c(C#N)c(=O)n(C)c1O,-0.681,3.3,-5.1,-2.9,6.0,-2.3
O=C(NC(=S)N1CCN(Cc2ccccc2)CC1)c1ccco1,0.941,-16.0,-1.6,-0.598,-0.7,-4.0
COc1cccc(C(=O)Nc2cccc(C(=O)NC3=NN(c4c(Cl)cc(Cl)cc4Cl)C(=O)C3)c2)c1,.,-25.9,-2.6,.,34.4*,-3.4
Cc1ccc2cc(CCNC(=O)c3cc4ccccc4o3)c(=O)[nH]c2c1C,0.28,54.1*,-12.2,-0.192,27.9,-0.4
CCCCCCCCCCCCCCCC[n+]1cccc2ccccc21,1.25,98.8*,-24.6,.,-45.6,1.7
O=C(c1ccc(N2CCCC2=O)cc1)N1CCCCCC1,.,83.6*,-11.8,-1.18,3.9,-1.7
N#Cc1c(NC(=O)c2ccc(Cn3cc(Br)cn3)o2)sc2c1CCCCC2,-0.681,-5.6,-2.5,.,-5.1,-0.2
Cc1nn(-c2ccccc2)c(N)c1N=Nc1ccccc1,-0.773,20.2,-14.8,.,12.4,-4.4
O=C1CC(N2CCC(Cc3ccccc3)CC2)C(=O)N1CCc1ccccc1 (stereo unspecified),-1.65,-14.3,-1.8,0.259,30.4*,2.4
CCCCOc1ccc(C(=O)NNC(=S)NC(=O)CC)cc1,35.9*,0.7,-2.4,.,-15.0,-0.9
Cc1occc1C(=O)Nc1nnc(C(F)(F)F)s1,0.362,-20.0,19.6,.,10.3,2.3
Cc1ccc(/C=C/C(=O)O)cc1S(=O)(=O)NC1CCS(=O)(=O)C1 (stereo unspecified),0.332,-23.9,-1.6,0.385,4.6,-2.7
Cc1cccc(C2c3[nH]c4ccccc4c3CCN2C(=O)c2ocnc2C)n1 (stereo unspecified),-0.106,-9.0,-8.6,.,5.5,2.7
Cc1ccc(-n2c(C)nnc2SCC(=O)NNC(=O)c2ccco2)cc1,-1.99,16.2,-17.0,0.473,7.2,1.2
CCc1ccc(S(=O)(=O)NCc2csc(C)n2)s1,1.57,-8.3,1.2,-0.0502,5.8,-9.7
SMILES,Cl transport mod,Calpain2 inh,Mdm2 ligase inh,ROMK primary,Arbovirus anti,PKD1 kinase inh
Cc1noc(C)c1C(=O)OCC(=O)Nc1cc(Cl)ccc1Oc1ccccc1,.,34.7,-4.4,-1.05,47.3*,1.4
CC1C=CCC2C(=O)N(c3cccc(C(=O)N4CCN(c5ccc(F)cc5)CC4)c3)C(=O)C12 (stereo unspecified),3.18,-52.0,-6.6,.,5.4,0.4
CCOc1ccc2[nH]c(=O)c(CN(CC3COCCO3)C(=O)c3ccc(C)cc3)cc2c1 (stereo unspecified),-1.6,-83.6,2.3,-0.0476,-2.8,-5.4
N#CSCC(=O)c1cccc2ccccc12,12.2*,-6.6,-6.9,.,-8.6,-1.6
O=[N+]([O-])c1cc(C(F)(F)F)ccc1NCCc1c[nH]c2ccc(O)cc12,.,52.4*,0.1,.,1.4,-10.1
COc1cc2c(cc1NC(=O)CSc1ccc(Cl)cc1)oc1ccccc12,0.405,32.5,-6.4,0.298,7.6,-0.9
CC(=O)c1c(C)[nH]c(C(=O)CSc2nnc(-c3ccccc3)n2Cc2ccc3c(c2)OCO3)c1C,.,18.5,-37.2,.,-1.9,3.5
Cc1ccc(C(=O)NNC(=S)NC(=O)COc2ccccc2)cc1,94.8*,14.7,-5.1,6.61*,-26.7,-9.2
CCOC(=O)C1CCN(C(=O)COc2ccc([N+](=O)[O-])cc2)CC1,-0.682,7.3,-7.4,-1.38,4.6,-1.7
CCC(C)(C)c1ccc(OCCCC[n+]2ccc(C)cc2)c(C(C)(C)CC)c1,-1.25,29.3,-23.5,-5.9*,-27.0,2.5
CCN(CC)c1cc(C)c(C#N)c2nc3ccccc3n12,-0.115,-122.7,-6.2,.,.,.
CCOC(=O)c1sc(NC(=S)NC(=O)c2cccc(Cl)c2)c(C(=O)OCC)c1C,1.56,-14.7,-20.5,.,36.6*,-10.9
COC(=O)CSc1nc(C)cc(C)c1C#N,0.469,-16.0,7.3,0.577,-3.4,0.2
Oc1ccccc1-c1cc(-c2ccc3c(c2)OCCO3)n[nH]1,0.162,53.8*,-14.9,.,-31.7,-14.3
Cc1cc(C)nc(SCc2nc(N)nc(-c3ccccc3O)n2)n1,.,-15.3,-11.8,.,-3.0,-3.3
Cn1c(=O)c2c(nc(Sc3ncnn3CC(=O)NC3CCCCC3)n2C)n(C)c1=O,1.84,-21.7,-6.5,-0.412,.,.
COC(=O)c1c(SCc2ccc(C#N)cc2)nc(=O)[nH]c1C,0.149,4.7,-10.0,0.438,77.8*,-6.1
O=C(CSc1nc(O)cc(=O)n1-c1ccccc1)Nc1nc2ccccc2s1,-0.938,-31.0,5.2,0.489,.,.
Cc1ccccc1OCC(=O)Nc1ccc2c(c1)C(=O)c1ccccc1C2=O,-0.65,12.3,-7.5,0.0134,-17.5,-3.4
COc1ccc(NS(=O)(=O)c2cc(NC(=O)c3cccnc3Cl)ccc2N2CCCC2)cc1,.,-24.5,-14.8,.,.,.
Cc1ccc(S(=O)(=O)/N=C/c2cc(Br)ccc2O)cc1,0.224,-0.5,-0.6,0.764,0.0,-6.2
NC(CO)C12CC3CC(CC(C3)C1)C2 (stereo unspecified),0.504,-11.4,-6.9,-0.544,.,.
CNc1ccccc1C(C)(C)c1cc(-c2cccc(OC)c2)no1,-0.202,5.0,-10.3,-0.275,31.9*,0.6
Cc1ccc(CNC(=O)c2sccc2-n2cccc2)cc1,6.92*,38.2,-17.2,.,4.7,-16.2
Oc1ccc(Br)cc1-c1cc(-c2ccc(Cl)cc2)n[nH]1,-1,-30.2,-12.7,0.122,73.5*,-4.5

# High-throughput results deposited in PubChem BioAssay by several laboratories.
